The structures appear in SMILES notation. The source made the active and inactive calls. No cut-off for these calls is given here.

For assay [1], the species on record is Homo sapiens. Put plainly: Binding affinity to Hemoglobin in normal human whole blood assessed as increase in Hb affinity for oxygen at 2 mM by oxygen equilibrium curve study. The format is tissue-based. Summed up: (§1)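 Normal human whole blood, hematocrit 30%, incubated with or without compound in DMSO (0.5, 1.0 or 2.0 mM; 2 mM for the time course) at 37 °C. The blood is tonometered about 7 min at 37 °C against gas with 0.804, 2.935 and 5.528% O2 (6, 20, 40 mmHg). sO2 and pO2 are read on a blood gas analyzer. ΔP50% is taken relative to no compound. Time course sampled at 1, 2, 4, 8, 12, 24 h.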

The species entered for assay [2] is Homo sapiens. Put plainly: Binding affinity to Hemoglobin in normal human whole blood assessed as increase in Hb affinity for oxygen incubated for 1.5 hrs by oxygen equilibrium curve study. The assay is classed as tissue-based. Put shortly:
as §1

Assay [3] has as its system Red blood cell. The experiment in a line: Binding affinity to Hemoglobin in sickle cell RBCs from blood isolated from patient with homozygous SS assessed as increase in hemoglobin modification at 1 mM under hypoxic conditions incubated for 2 hrs […]. The following applies: Homo sapiens. The assay is classed as tissue-based. Put shortly: (§2)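 SS blood, hematocrit 20%, incubated under air with compound (0.5, 1, 2 mM) at 37 °C for 1 h, then hypoxic (2.5% O2/97.5% N2) at 37 °C for 2 h. Cells are washed and hemolyzed. Lysate is run on weak cation-exchange HPLC to quantify Hb adduct (modified Hb). Three biological replicates, mean ± SD.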

In assay [4] the test system is Red blood cell. The experiment in a line: Binding affinity to Hemoglobin in sickle cell RBCs from blood isolated from patient with homozygous SS assessed as increase in hemoglobin modification at 2 mM under hypoxic conditions incubated for 2 hrs […]. The assay is classed as tissue-based. The following applies: Homo sapiens. Summed up: as §2

The subject of assay [5] is Red blood cell. The experiment in a line: Binding affinity to Hemoglobin in sickle cell RBCs from blood isolated from patient with homozygous SS assessed as increase in hemoglobin modification under hypoxic conditions incubated for 2 hrs […]. The format is tissue-based. The following applies: Homo sapiens. Summed up:
as §2

Assay [6] concerns Red blood cell. Put plainly: Binding affinity to Hemoglobin in sickle cell RBCs from blood isolated from patient with homozygous SS assessed as increase in Hb affinity for oxygen under hypoxic conditions incubated for 2 hrs by oxygen equilibrium curve study. The format is tissue-based. The following applies: Homo sapiens. Put shortly: (§3)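 SS blood, hematocrit 20%, incubated under air with compound (0.5, 1, 2 mM) at 37 °C for 1 h, then hypoxic (2.5% O2/97.5% N2) at 37 °C for 2 h. Cells are washed in PBS and hemolyzed hypotonically. Lysate in 0.1 M potassium phosphate pH 7.0 is run by Hemox analysis for P50. ΔP50 is given as percent of DMSO control. Three biological replicates, mean ± SD.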

A short description of assay [7]: Inhibition of sickling in sickle cell RBCs from blood isolated from patient with homozygous SS at 2 mM under hypoxic conditions incubated for 2 hrs. The following applies: Homo sapiens, Erythrocyte. The format is functional. Put shortly:
(§4)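 SS blood, hematocrit 20%, preincubated under air with compound (0.5, 1, 2 mM) for 1 h at 37 °C, then 2 h hypoxia (2.5% O2/97.5% N2) at 37 °C. Aliquots are fixed in 2% glutaraldehyde without air exposure. Cell morphology is scored from bright-field images at 40×. Three biological replicates, mean ± SD.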

Another assay deals with Erythrocyte. The experiment in a line: Inhibition of sickling in sickle cell RBCs from blood isolated from patient with homozygous SS under hypoxic conditions incubated for 2 hrs. The assay is classed as functional, tissue-based. The following applies: Homo sapiens. Put shortly:
as §4

Assay [8] concerns Red blood cell. Put plainly: Binding affinity to Hemoglobin in sickle cell RBCs from blood isolated from patient with homozygous SS assessed as increase in Hb affinity shift for oxygen at 2 mM under hypoxic conditions incubated for 2 hrs by oxygen equilibrium curve study. The format is tissue-based. The following applies: Homo sapiens. Summed up: as §3
Assay [9] has as its system Red blood cell. The experiment in a line: Binding affinity to Hemoglobin in sickle cell RBCs from blood isolated from patient with homozygous SS assessed as increase in Hb affinity shift for oxygen at 1 mM under hypoxic conditions incubated for 2 hrs by oxygen equilibrium curve study. The following applies: Homo sapiens. The format is tissue-based. Put shortly: as §3

For assay [10], the system named is Red blood cell. The experiment in a line: Binding affinity to Hemoglobin in sickle cell RBCs from blood isolated from patient with homozygous SS assessed as increase in hemoglobin modification at 0.5 mM under hypoxic conditions incubated for 2 hrs […]. The format is tissue-based. The following applies: Homo sapiens. Put shortly: as §2

A short description of assay [11]: Inhibition of sickling in sickle cell RBCs from blood isolated from patient with homozygous SS at 1 mM under hypoxic conditions incubated for 2 hrs. The assay is classed as functional. The following applies: Homo sapiens, Erythrocyte. Put shortly: as §4
Assay [12] in a line: Inhibition of sickling in sickle cell RBCs from blood isolated from patient with homozygous SS at 0.5 mM under hypoxic conditions incubated for 2 hrs. The following applies: Homo sapiens, Erythrocyte. The assay is classed as functional. Put shortly: as §4
Assay [13] has as its system Red blood cell. Put plainly: Binding affinity to Hemoglobin in sickle cell RBCs from blood isolated from patient with homozygous SS assessed as increase in Hb affinity shift for oxygen at 0.5 mM under hypoxic conditions incubated for 2 hrs by oxygen equilibrium curve study. The assay is classed as tissue-based. The following applies: Homo sapiens. Summed up:
as §3

Regarding `COC(=O)c1ccc(COc2cccc(O)c2C=O)nc1`, the outcome in the assay filed under Homo sapiens [1] and in the assay listed under Homo sapiens [2] was inactive.
On to `COC(=O)c1ccc(COc2ccc(OC)cc2C=O)nc1`, for which the outcome in the assay listed under Homo sapiens [1] and in the assay listed under Homo sapiens [2] was inactive.
As to `COC(=O)c1cncc(COc2ccc(OC)cc2C=O)c1`, the Activity is 60% in the assay with Red blood cell [3]; under 100% in the assay on Red blood cell [4]; “Dose-dependent effect” in the assay on Red blood cell [5]; “Dose-dependent effect” with Red blood cell [6]; “Tde” in the assay listed under Homo sapiens [1] (TDE = time-dependent effect); “Dose-dependent effect” in the assay listed under Homo sapiens [2]. The compound further displayed an inhibition at 2000 µM in assay [7] of over 90%. Moreover, the inhibition entry with Erythrocyte was “Dose-dependent effect”.
On to `COC(=O)c1cccc(COc2ccc(OC)cc2C=O)n1`, for which the Activity with Red blood cell [8] is 37.1%; with Red blood cell [9], 20.1%; with Red blood cell [10], 20.9%; in the assay with Red blood cell [3] it was 41.7%; in the assay with Red blood cell [4], 63.8%; in the assay on Red blood cell [5], “Dose-dependent effect”. In addition, the Activity result is “Dose-dependent effect” in the assay with Red blood cell [6] and 4.8% in the assay on Red blood cell [13]. In [11], this compound yielded an inhibition at 1000 µM of 48.2%. This compound also showed an inhibition at 2000 µM in [7] of 88%. Also, in [12], at 500 µM the inhibition was 17.5%. In addition, the inhibition result in the assay with Erythrocyte was “Dose-dependent effect”. Moreover, the outcome in the assay listed under Homo sapiens [1] and in the assay listed under Homo sapiens [2] was inactive.
For `COC(=O)c1ncccc1COc1cccc(O)c1C=O`, the Activity result in the assay on Red blood cell [5] and in the assay with Red blood cell [6] was “Dose-dependent effect” in each case. The inhibition at 2000 µM in [7] was over 90%. Further, the inhibition entry with Erythrocyte is “Dose-dependent effect”. The outcome in the assay filed under Homo sapiens [1] and in the assay filed under Homo sapiens [2] was inactive.
For the compound `COC(=O)c1ccc(COc2cccc(O)c2C=O)cn1`, the Activity with Red blood cell [8] is 60.1%; in the assay on Red blood cell [9], 44.2%; in the assay on Red blood cell [10], 47.8%; with Red blood cell [3], 92.5%; in the assay with Red blood cell [4], 100%; in the assay with Red blood cell [5], “Dose-dependent effect”. Further, the Activity result with Red blood cell [6] is “Dose-dependent effect”; in the assay listed under Homo sapiens [1] (TDE = time-dependent effect), “Tde”; with Red blood cell [13], 16.3%; in the assay filed under Homo sapiens [2] it was “Dose-dependent effect”. This compound also had an inhibition at 1000 µM in assay [11] of 90.7%. The same compound showed an inhibition at 2000 µM in [7] of 98.9%. In assay [12], this compound displayed an inhibition at 500 µM of 39.5%. Also, in the assay on Erythrocyte, the inhibition entry is “Dose-dependent effect”.
Take `CC(C)n1nccc1-c1ncccc1COc1cccc(O)c1C=O` [VOXELOTOR]: the Activity in the assay on Red blood cell [9] worked out at 80%; in the assay on Red blood cell [10], 55%; with Red blood cell [3], 100%; in the assay with Red blood cell [13], 41%. Moreover, the inhibition at 1000 µM in [11] was found to be 98%. In [12], this compound gave an inhibition at 500 µM of 56%.
`COC(=O)c1ccnc(COc2cccc(O)c2C=O)c1`: the Activity in the assay with Red blood cell [3] is over 80%; in the assay with Red blood cell [4] it was under 100%; with Red blood cell [5], “Dose-dependent effect”; with Red blood cell [6] it was “Dose-dependent effect”; in the assay filed under Homo sapiens [1] (TDE = time-dependent effect), “Tde”; in the assay listed under Homo sapiens [2] it was “Dose-dependent effect”. Also, in assay [7], the inhibition at 2000 µM is over 90%. The inhibition entry in the assay with Erythrocyte was “Dose-dependent effect”.
Take `COC(=O)c1cncc(COc2cccc(O)c2C=O)c1`: the Activity in the assay with Red blood cell [3] is 60%; with Red blood cell [4], under 100%; in the assay on Red blood cell [5], “Dose-dependent effect”; in the assay on Red blood cell [6] it was “Dose-dependent effect”. The inhibition at 2000 µM in assay [7] is over 90%. Further, in the assay on Erythrocyte, the inhibition result is “Dose-dependent effect”.

The term inhibition denotes the percentage by which the read-out fell short of the control.
